Measurements gathered from unrelated publications.
M-phase phosphoprotein 8 chromodomain: M-phase phosphoprotein 8, chromodomain (Homo sapiens, UniProt Q99549)
ESR1: Estrogen receptor (ESR1, Homo sapiens, UniProt P03372)
ADRA2C: Alpha-2C adrenergic receptor (ADRA2C, Homo sapiens, UniProt P18825)
AChE: AChE (Phlebotomus papatasi, UniProt M1F887)

SMILES | target | observed | action | method | quantity | value
CCN(CCCC[C@H](NC(=O)[C@H](CC(C)C)NC(=O)[C@H](C)NC(=O)[C@H](Cc1ccccc1)NC(=O)c1ccoc1)C(=O)N[C@@H](CO)C(N)=O)C(C)C | M-phase phosphoprotein 8 chromodomain | cell-free assay | – | TR-FRET | IC50 | 1.2 µM
C[C@H]1CCC[C@H](O)CCCCCc2cc(O)cc(O)c2C(=O)O1 | ESR1 | reporter gene | agonist | luciferase | EC50 | 0.000134 µM
Clc1ccc(Cl)c(-c2ccccc2Cl)c1 | ESR1 | reporter gene | agonist | luciferase | EC50 | 9 µM
CCN(CCCC[C@H](NC(=O)[C@H](CC(C)C)NC(=O)[C@H](C)NC(=O)[C@H](Cc1ccco1)NC(=O)c1cccnc1)C(=O)N[C@@H](CO)C(N)=O)C(C)C | M-phase phosphoprotein 8 chromodomain | cell-free assay | – | TR-FRET | IC50 | 11 µM
O=C1C[C@@H](c2ccc(O)cc2)Oc2cc(O)ccc21 | ESR1 | reporter gene | agonist | luciferase | EC50 | 0.681 µM
CCCC[C@@H](NC(=O)[C@@H](N)Cc1c(C)cc(O)cc1C)C(=O)NCC(=O)N[C@@H](Cc1ccc(F)cc1)C(=O)N(C)CCC[C@@]1(c2ccc(F)cc2)OCc2cc(C#N)ccc21 | ADRA2C | ligand displacement | – | radioligand | Ki | 0.28 µM
C[C@H](N)Cn1ncc2ccc3c(c21)CCCO3 | ADRA2C | ligand displacement | – | radioligand | Ki | 24.8 µM
Clc1ccc(-c2ccc(Cl)cc2Cl)cc1 | ESR1 | reporter gene | agonist | luciferase | EC50 | 27 µM
CC[N+](C)(C)c1cccc(O)c1 | AChE | enzyme activity | inhibitor | – | IC50 | 1.18 µM
O=C(CCCc1ccccc1)OC(CCN1CCN(CCCN(c2ccc(F)cc2)c2ccc(F)cc2)CC1)c1ccccc1 (centres unmarked) | Norepinephrine transporter (Slc6a2, Rattus norvegicus, UniProt Q9WTR4) | ligand displacement | – | radioligand | Ki | > 10 µM
CCN(CCCC[C@H](NC(=O)[C@H](Cc1ccc(OC)c(OC)c1)NC(=O)[C@H](C)NC(=O)[C@H](Cc1ccccc1)NC(=O)c1cccnc1)C(=O)N[C@@H](CO)C(N)=O)C(C)C | M-phase phosphoprotein 8 chromodomain | cell-free assay | – | TR-FRET | IC50 | 1.9 µM
COc1cc2c3cc1Oc1cc(ccc1O)C[C@@H]1c4c(cc(OC)c(O)c4Oc4ccc(cc4)C[C@@H]3N(C)CC2)CC[N+]1(C)C | AChE | enzyme activity | inhibitor | – | IC50 | 38.9 µM
CCN(CCCC[C@H](NC(=O)[C@H](CC(C)C)NC(=O)[C@H](C)NC(=O)[C@H](Cc1c(F)c(F)c(F)c(F)c1F)NC(=O)c1cccnc1)C(=O)N[C@@H](CO)C(N)=O)C(C)C | M-phase phosphoprotein 8 chromodomain | cell-free assay | – | TR-FRET | IC50 | 1.6 µM
Clc1ccc(-c2ccccc2Cl)cc1 | ESR1 | reporter gene | agonist | luciferase | EC50 | 20 µM
